NSD2 inh – NSD2 histone methyltransferase inhibitors, primary screen, biochemical, AlphaScreen, single concentration, set 2; inhibition, % at 12.5 µM; AID 743445, 2014; Histone-lysine N-methyltransferase NSD2 (Homo sapiens), O96028; hit rate 0.54% among 310,000; NSD2 peptide methylation, 120 min; in the data active = inhibition above about 50%
FGF22 binding – binders of human FGF22 protein, primary screen, FGF22 synaptogenesis inhibitor project, biophysical, thermal shift, single point. recombinant FGF22 thermal shift, SYPRO orange fluorescence; percent of sucrose octasulfate shift, DMSO zero. activity (Tm shift, normalised), % at 9.99 µM. hit rate 1.5% among 340,000. AID 651658, 2012;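 active = mean Tm shift, scaled 0 neutral to 100 positive control, at about 1.3% or above, every replicate too, limit read from the data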
Target sequence (Q9HCT0 whole entry, looked up): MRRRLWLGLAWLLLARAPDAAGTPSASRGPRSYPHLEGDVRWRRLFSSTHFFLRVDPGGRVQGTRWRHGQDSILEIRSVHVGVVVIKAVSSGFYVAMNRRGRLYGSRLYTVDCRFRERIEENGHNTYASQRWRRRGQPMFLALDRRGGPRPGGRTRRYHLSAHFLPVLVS
SIRT5 inh – SIRT5 desuccinylase inhibitors, primary screen, biochemical, fluorescence imaging, single point, set 5 | NAD-dependent protein deacylase sirtuin-5, mitochondrial (Homo sapiens), Q9NXA8 | inhibition, % at 15 µM | hit rate 1.1% among 330,000 | AID 652115, 2013 | Purified SirT5, succinyl-peptide AMC, trypsin-coupled fluorescence; in the data active = inhibition above about 15%
UCH37 inh – inhibitors of human UCH37 deubiquitinase, primary screen, biochemical, Ub-AMC cleavage, fluorescence; Ubiquitin carboxyl-terminal hydrolase isozyme L5 (Homo sapiens), Q9Y5K5; purified proteasome/UCH37; inhibition, % (test concentration not listed); hit rate 0.33% among 330,000;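 active = mean inhibition over replicate wells above about 20%, limit read from the data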
Target sequence (Q9Y5K5 whole entry, looked up): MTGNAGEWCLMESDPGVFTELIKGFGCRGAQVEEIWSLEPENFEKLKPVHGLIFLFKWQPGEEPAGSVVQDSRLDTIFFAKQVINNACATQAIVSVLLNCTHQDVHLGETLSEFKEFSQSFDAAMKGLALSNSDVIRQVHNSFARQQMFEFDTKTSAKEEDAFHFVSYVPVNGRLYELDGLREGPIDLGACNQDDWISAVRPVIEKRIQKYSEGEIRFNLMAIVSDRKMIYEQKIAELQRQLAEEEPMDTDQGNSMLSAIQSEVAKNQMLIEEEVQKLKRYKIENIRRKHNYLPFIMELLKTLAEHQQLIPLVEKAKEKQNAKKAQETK
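Material: human UCH37 enzyme supplied as purified proteasome complex / Amount: 0.15 nM proteasome as dispensed / Buffer or medium: pH 7.4 Tris-HCl (50 mM) with ovalbumin, ATP-MgCl2, DTT / Times: preincubation 30 min, reaction 25 min, room temperature / Technique: AMC fluorescence from Ub-AMC cleavage, excitation 355 nm, emission 460 nm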
Casp6 inh – human caspase-6 inhibitors, primary screen, biochemical, VEID-R110 fluorescence, single point, set 2 | P55212 | purified caspase-6, Z-VEID-R110 cleavage fluorescence | inhibition, % at 12.5 µM | hit rate 0.53% among 350,000;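 active = mean inhibition across replicates at least about 35%, with every replicate also reaching that limit, limit read from the data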
Of the large screens only hits and unclear results are named; the others gave an inactive call. Only some compounds are listed: those with a hit (about 2.6% of all), similar ones and a draw of the others.

COCC(=O)N1C[C@@H]2[C@H](c3ccccc31)[C@@H](CO)N2Cc1ccccc1F	none (no result: NSD2 inh, UCH37 inh)
COc1ccc(-c2cc(C(=O)N3CCc4ccccc4C3)no2)cc1	none (no result: SIRT5 inh)
CC(C)NC(=O)N[C@H]1CC[C@@H](CC(=O)NCc2ccc(Oc3ccccc3)cc2)O[C@H]1CO	none (no result: NSD2 inh, UCH37 inh)
CC(=O)OCC1OC(COC(C)=O)(c2ccc(C)cc2)C(OC(C)=O)C1OC(C)=O (stereo not drawn)	FGF22 binding 51 (no result: UCH37 inh)
O=C(Nc1ccccc1)Nc1ccc2c(c1)[C@@H]1C[C@@H](CC(=O)N3CCOCC3)O[C@@H](CO)[C@@H]1O2	none (no result: NSD2 inh, SIRT5 inh, UCH37 inh, Casp6 inh)
Cc1ncccc1C(=O)N1CCCC(C(=O)c2ccc3c4c(cccc24)CC3)C1 (stereo not drawn)	FGF22 binding 43
C[C@H]1CN([C@@H](C)CO)C(=O)c2cccc(NC(=O)Nc3ccc(C(F)(F)F)cc3)c2O[C@H]1CN(C)S(=O)(=O)c1ccc(F)cc1	SIRT5 inh 16 (no result: NSD2 inh, UCH37 inh)
Cn1c(=O)c(-c2ccccc2N)nc2ccccc21	none (no result: FGF22 binding, SIRT5 inh, Casp6 inh)
COc1ccc(OC(=O)N(C)C[C@@H]2OCc3ccccc3-c3ccccc3C(=O)N([C@H](C)CO)C[C@@H]2C)cc1	none (no result: NSD2 inh, UCH37 inh)
S=c1cnc2ccccc2[nH]1	FGF22 binding 43
C[C@H](CO)N1C[C@H](C)[C@H](CN(C)Cc2ccccc2)OCc2ccccc2-c2c(n(C)c3ccccc23)C1=O	none (no result: NSD2 inh, UCH37 inh)
COc1cccc(-c2cc(C(=O)N3CCc4ccccc4C3)no2)c1	UCH37 inh 22 (no result: FGF22 binding, SIRT5 inh, Casp6 inh)
OCCCNC(=S)Nc1ccc2nccnc2c1	none
O=C(N[C@@H]1CC[C@@H](CCn2cc(C3(O)CCCC3)nn2)O[C@H]1CO)c1ccccc1F	none (no result: NSD2 inh, UCH37 inh)
COc1ccc(Cl)cc1NC(=O)CN(C)CC(=O)Nc1cc(OC)c(OC)c(OC)c1	SIRT5 inh 15.3
COc1ccc(NC(=O)N(C)C[C@@H]2Oc3cc(C#CCC(C)C)ccc3S(=O)(=O)N([C@H](C)CO)C[C@@H]2C)cc1	SIRT5 inh 31 (no result: NSD2 inh, UCH37 inh)
CCOC(=O)C1=NS(=O)(=O)NC(C)=C1	Casp6 inh 36 (no result: NSD2 inh)
COc1ccc(-c2nc(CCl)cs2)cc1	FGF22 binding 43.0
CCOc1ccc(N(C(C)C(=O)Nc2cccnc2)S(C)(=O)=O)cc1 (stereo not drawn)	FGF22 binding 43.4
CNc1ccccc1NC(=O)CCn1c(=S)oc2ccccc21	none
CCOc1ccc(NC(=O)CN(C)C(=O)c2cc(C)nc3ccccc23)cc1OCC	Casp6 inh 37
S=c1[nH]nc(-c2ccco2)n1N=C/C=C/c1ccco1	none (no result: NSD2 inh, FGF22 binding, SIRT5 inh, Casp6 inh)
CC(Oc1ccc2c(-c3ccccc3)cc(=O)oc2c1)C(=O)NCCCN1CCOCC1 (stereo not drawn)	none
N#C/C(=C(/O)COC(=O)c1ccc(C#N)cc1)c1nc2ccccc2s1	FGF22 binding 44
CCC1=NN2C(=N)/C(=C\c3cccn3-c3ccc(Cl)cc3)C(=O)N=C2S1	FGF22 binding 47
N=C1/C(=C\c2ccc(-c3cc(Cl)cc(Cl)c3)o2)C(=O)N=C2SC=C(c3ccccc3)N12	none (no result: FGF22 binding, SIRT5 inh, Casp6 inh)
O=C(C[C@@H]1C=C[C@H](NC(=O)Nc2ccc(C(F)(F)F)cc2)[C@@H](CO)O1)NCc1cc(F)cc(F)c1	none (no result: NSD2 inh, UCH37 inh)
CCC12CCCN3CCc4c(n(c5ccccc45)C(O)(C(=O)OC)C1)C32 (stereo not drawn)	Casp6 inh 60 (no result: NSD2 inh)
O=C(NN=Cc1cc([N+](=O)[O-])ccc1Cl)c1ccc2nc[nH]c2c1	none (no result: NSD2 inh, FGF22 binding, SIRT5 inh, Casp6 inh)
Cc1ccc(-c2ccc([C@H]3[C@H]4CN(S(=O)(=O)c5cccc(C)c5)CCCCN4[C@H]3CO)cc2)cc1	SIRT5 inh 16.9 (no result: NSD2 inh, UCH37 inh)
CN1C(=O)c2ccccc2CC12c1ccccc1C(=O)N2C (stereo not drawn)	FGF22 binding 43.4 (no result: SIRT5 inh, UCH37 inh)
Cc1cccc(S(=O)(=O)N2CCCCN3[C@H](C2)[C@H](c2ccc(-c4ccccc4)cc2)[C@@H]3CO)c1	none (no result: NSD2 inh, UCH37 inh)
Cc1nc(N2CCN(C)CC2)[nH]c(=O)c1Cc1cccc2ccccc12	none (no result: FGF22 binding, SIRT5 inh, Casp6 inh)
CNS(=O)(=O)c1ccc2nc(NC(=O)/C=C/c3ccco3)sc2c1	FGF22 binding 43 (no result: UCH37 inh)
C[C@H]1CN([C@@H](C)CO)C(=O)Cc2cc(NC(=O)CCN3CCOCC3)ccc2O[C@H]1CN(C)S(=O)(=O)c1ccccc1	none (no result: NSD2 inh, UCH37 inh)
ON=Cc1cccn1-c1ccccc1	none (no result: FGF22 binding)
CNC[C@@H]1Oc2c(NC(=O)c3ccncc3)cccc2C(=O)N([C@H](C)CO)C[C@@H]1C	none (no result: NSD2 inh, UCH37 inh)
O=C(C[C@@H]1CC[C@@H]2[C@H](COC[C@H](O)CN2C(=O)Nc2ccccc2)O1)NC1Cc2ccccc2C1	none (no result: NSD2 inh, UCH37 inh)
N#C/C(=C(/O)CSc1ccccc1C(=O)O)c1nc2ccccc2s1	UCH37 inh 21 (no result: FGF22 binding, SIRT5 inh, Casp6 inh)
COc1cc(C=NNC(=O)c2cccnc2)ccc1OC(=O)c1ccccc1Cl	none (no result: NSD2 inh, FGF22 binding, SIRT5 inh, Casp6 inh)
CCOc1ccc(C(=O)NCCc2cnc[nH]2)cc1	none
Cc1ccc(C(=O)O/N=C(\c2ccccc2)c2cccnc2)cc1	SIRT5 inh 33 (no result: UCH37 inh)
Cc1cccc(C)c1NC(=O)COC(=O)Cc1ccsc1	FGF22 binding 43
Cc1cccc(C(C)C)c1NC(=O)CN(C)Cc1cccc(F)c1	FGF22 binding 43
NC(=O)CC[C@H](NC(=O)c1ccc(F)cc1)C(=O)N1CCN(Cc2ccc3c(c2)OCO3)CC1	FGF22 binding 43 (no result: NSD2 inh, SIRT5 inh)
O=S(=O)(c1ccc(S(=O)(=O)N2CCOCC2)cc1)N1CCCC1	FGF22 binding 43.2
O=C(C[C@H]1CC[C@H]2[C@@H](COC[C@H](O)CN2S(=O)(=O)c2ccc(Cl)cc2)O1)N[C@@H]1CCN(Cc2ccccc2)C1	none (no result: NSD2 inh, UCH37 inh)
CC(=Nn1cnnc1)c1cccnc1	none (no result: NSD2 inh, FGF22 binding, SIRT5 inh, Casp6 inh)
COc1ccc(S(=O)(=O)N(C)C[C@@H]2Oc3cc(C4=CCCC4)ccc3S(=O)(=O)N([C@H](C)CO)C[C@@H]2C)cc1	none (no result: NSD2 inh, UCH37 inh)
COc1ccc(NC(=O)C(=O)Nc2cccc3cccnc23)cc1OC	none
C[C@@H]1CCCCO[C@@H](CN(C)C)[C@H](C)CN([C@@H](C)CO)C(=O)c2cc(NC(=O)Nc3ccc4c(c3)OCO4)ccc2O1	none (no result: NSD2 inh, UCH37 inh)
CCOc1ccc(Nc2nc(N)nc(CN3CCN(c4ccccc4F)CC3)n2)cc1	FGF22 binding 44
CCC(=O)N1[C@H](CO)[C@H]2c3ccccc3N(C(=O)Nc3ccc(Cl)cc3)C[C@H]21	none (no result: NSD2 inh, UCH37 inh)
O=C(c1cc2cc(C(F)(F)F)ccc2s1)N1CCOCC1	none
